The source made the active and inactive calls. The calls are words filed in the database; no cut-off is given here.

The term inhibition denotes the drop in the measured response relative to a control, in per cent. The term Inhibition denotes the share of the control response that was lost under treatment. A high value points to a response far below the control. By inhibition in vivo is commonly meant the drop in the measured response relative to a control, in per cent. Low values mean a weak effect, high ones a strong effect.

Assay [1] concerns Rattus norvegicus. Nature of the assay: […] inhibition of sorbitol accumulation in rat sciatic nerves at 10e-6 M concentration; NS=not significant. Type of assay: functional. Conditions: Sciatic nerve. The method, boiled down: (§1)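 Sciatic nerves were taken from male Sprague-Dawley rats (200–250 g) after CO2 euthanasia. Nerves were incubated 3 h at 37 °C under 95% air/5% CO2 in Hank's salts buffer, pH 7.4, with 50 mM glucose and (0–5)×10^-5 M compound, in triplicate. Nerve sorbitol was measured spectrofluorometrically in duplicate, and the read-out was % inhibition of sorbitol accumulation.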

For assay [2], the target named is Aldo-keto reductase family 1 member B1 (Bos taurus) (UniProt P16116). Nature of the assay: Inhibition of aldose reductase in partially purified bovine lens preparation at 10e-7 M concentration. The method, boiled down: (§2)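 Aldose reductase partially purified from bovine lens, with the final chromatographic step of the earlier preparation omitted. Assay run in duplicate with test compound at 1 × 10^-6 M or 1 × 10^-7 M. Reported as % inhibition of enzymatic activity.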

The target is the same in assay [3]. The assay can be described thus: Inhibition of aldose reductase in partially purified bovine lens preparation at 10e-6 M. The method in brief: as §2
For assay [4], the system named is Rattus norvegicus. Nature of the assay: In vivo inhibition of galactitol accumulation in the diaphragm of rat. at a dose of 48 mg/kg/day; NS =not significant. Type of assay: functional, organism-based.
Assay [5] relates to Rattus norvegicus. Nature of the assay: […] inhibition of sorbitol accumulation in rat sciatic nerves at 10e-5 M concentration. It is filed as functional, Sciatic nerve. The method in brief: as §1
Assay [6] has as its system Rattus norvegicus. Nature of the assay: In vivo inhibition of galactitol accumulation in the sciatic nerves of rat at a dose of 48 mg/kg/day; NS=not significant. It is filed as functional, organism-based. The note with it: Sciatic nerve.
Assay [7] has as its system Rattus norvegicus. The assay can be described thus: In vivo inhibition of galactitol accumulation in the sciatic nerves of rat at a dose of 55 mg/kg/day; NS=not significant. The note with it: Sciatic nerve. Type of assay: functional, organism-based.
For assay [8], the system named is Rattus norvegicus. Nature of the assay: In vivo inhibition of galactitol accumulation in the diaphragm of rat. at a dose of 56 mg/kg/day; NS=not significant. It is filed as functional, organism-based.
Assay [9] concerns Rattus norvegicus. The assay can be described thus: In vivo inhibition of galactitol accumulation in the sciatic nerves of rat at a dose of 100 mg/kg/day. It is filed as functional. Conditions: Sciatic nerve.
In assay [10] the test system is Rattus norvegicus. Nature of the assay: In vivo inhibition of galactitol accumulation in the diaphragm of rat at a dose of 100 mg/kg/day. It is filed as functional.
For assay [11], the system named is Rattus norvegicus. Nature of the assay: In vivo inhibition of sorbitol accumulation in rat sciatic nerves at 10e-6 M concentration. Type of assay: functional, Sciatic nerve. The method, boiled down: as §1
The test system of assay [12] is Rattus norvegicus. The assay can be described thus: In vivo inhibition of galactitol accumulation in the sciatic nerves of rat at a dose of 57 mg/kg/day. Type of assay: functional. Conditions: Sciatic nerve.
Assay [13] relates to Rattus norvegicus. Nature of the assay: In vivo inhibition of galactitol accumulation in the diaphragm of rat at a dose of 97 mg/kg/day. Type of assay: functional.
Assay [14] deals with Rattus norvegicus. The assay can be described thus: In vivo inhibition of galactitol accumulation in the diaphragm of rat at a dose of 57 mg/kg/day. Type of assay: functional.
In assay [15] the test system is Rattus norvegicus. The assay can be described thus: In vivo inhibition of galactitol accumulation in the sciatic nerves of rat at a dose of 97 mg/kg/day. Type of assay: functional. The note with it: Sciatic nerve.
The subject of assay [16] is Rattus norvegicus. Nature of the assay: In vivo inhibition of galactitol accumulation in the diaphragm of rat at a dose of 46 mg/kg/day; NS =not significant. Type of assay: functional, organism-based.
Assay [17] relates to Rattus norvegicus. Nature of the assay: […] inhibition of sorbitol accumulation in rat sciatic nerves at 10e-5 M concentration; NS=not significant. Type of assay: functional. The note with it: Sciatic nerve. The method in brief: as §1
In assay [18] the test system is Rattus norvegicus. The assay can be described thus: In vivo inhibition of galactitol accumulation in the sciatic nerves of rat at a dose of 46 mg/kg/day; NS=not significant. Type of assay: functional, organism-based. The note with it: Sciatic nerve.
Assay [19] has as its system Rattus norvegicus. Nature of the assay: In vivo inhibition of galactitol accumulation in the sciatic nerves of rat at a dose of 6 mg/kg/day. It is filed as functional. The note with it: Sciatic nerve.
Assay [20] relates to Rattus norvegicus. The assay can be described thus: […] inhibition of sorbitol accumulation in rat sciatic nerves at 5*10e-6 M concentration. Type of assay: functional, Sciatic nerve. Conditions: in the assay text read “In vitro” for “In vivo”. The method in brief: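 Sciatic nerves from male Sprague-Dawley rats (200–250 g), removed after CO2 euthanasia, incubated ex vivo for 3 h at 37 °C under 95% air/5% CO2 in Hank's salts buffer, pH 7.4, with 50 mM glucose and 5 × 10^-6 M test compound. Triplicate incubations; nerve sorbitol measured in duplicate by spectrofluorometric assay. Reported as % inhibition of sorbitol accumulation.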

In assay [21] the test system is Rattus norvegicus. The assay can be described thus: In vivo inhibition of galactitol accumulation in the diaphragm of rat vat a dose of 6 mg/kg/day. It is filed as functional.
Assay [22] deals with Rattus norvegicus. Nature of the assay: In vivo inhibition of sorbitol accumulation in rat sciatic nerves at 5*10e-5 M concentration. Type of assay: functional, Sciatic nerve. The note with it: in the assay text read “In vitro” for “In vivo”. The method in brief: as §1
Assay [23] concerns Rattus norvegicus. The assay can be described thus: In vivo inhibition of galactitol accumulation in the diaphragm of rat. at a dose of 100 mg/kg/day. It is filed as functional.
Assay [24] concerns Rattus norvegicus. The assay can be described thus: In vivo inhibition of galactitol accumulation in the diaphragm of rat. at a dose of 26 mg/kg/day. It is filed as functional.
Assay [25] relates to Rattus norvegicus. The assay can be described thus: In vivo inhibition of galactitol accumulation in the sciatic nerves of rat at a dose of 26 mg/kg/day. It is filed as functional. The note with it: Sciatic nerve.
Assay [26] has as its system Rattus norvegicus. The assay can be described thus: In vivo inhibition of galactitol accumulation in the diaphragm of rat at a dose of 48 mg/kg/day. Type of assay: functional.
The subject of assay [27] is Rattus norvegicus. The assay can be described thus: In vivo inhibition of galactitol accumulation in the sciatic nerves of rat at a dose of 100 mg/kg/day; NS=not significant. The note with it: Sciatic nerve. It is filed as functional, organism-based.

As to `CCCOC(=O)N(CC(=O)O)C(=O)c1cccc2c(C(F)(F)F)c(OC)ccc12`, the inhibition entry in the assay on Rattus norvegicus [1], in the assay with Rattus norvegicus [4] and in the assay on Rattus norvegicus [6] was “inactive” throughout. Also, the inhibition in [2] came to 81%; in assay [3], 90%. The compound further gave an Inhibition with Rattus norvegicus [5] of 62%.
Consider `COc1ccc2c(/C(=N/S(=O)(=O)c3ccc(Br)cc3)N(C)CC(=O)O)cccc2c1C(F)(F)F`, for which the inhibition in assay [2] came to 5%; in assay [3] it was 53%. Also, the inhibition entry in the assay on Rattus norvegicus [7] and in the assay with Rattus norvegicus [8] was “inactive” in each case.
Take `COc1ccc2c(C(=O)N(CC(=O)O)C(C)=O)cccc2c1C(F)(F)F`: the figures for the inhibition in assay [2] and in [3] were 61% and 91%, respectively. Moreover, the inhibition in vivo at 100 mg/kg/day was 36% with Rattus norvegicus [9] and 39% in the assay on Rattus norvegicus [10]. Moreover, the Inhibition amounted to 62% with Rattus norvegicus [5] and 40% in the assay on Rattus norvegicus [11].
In the case of `CCOC(=O)N(CC(=O)O)C(=O)c1cccc2c(C(F)(F)F)c(OC)ccc12`, the inhibition in [2] was determined as 81%; in [3], 98%. For the same compound, the inhibition in vivo at 57 mg/kg/day in the assay with Rattus norvegicus [12] stood at 56%; in the assay on Rattus norvegicus [14], 70%. In addition, the inhibition in vivo at 97 mg/kg/day with Rattus norvegicus [13] was 83%; in the assay with Rattus norvegicus [15] it was 90%. Further, the Inhibition turned out to be 88% in the assay on Rattus norvegicus [5] and 51% in the assay with Rattus norvegicus [11].
Turning to `COc1ccc2c(C(=O)N(CC(=O)O)C(=O)OC(C)C)cccc2c1C(F)(F)F`, in assay [2], the inhibition was 35%. In addition, the inhibition entry in the assay on Rattus norvegicus [16], in the assay on Rattus norvegicus [17] and with Rattus norvegicus [18] was “inactive” in each case.
As for `COc1ccc2c(C(=S)N(C)CC(=O)O)cccc2c1C(F)(F)F` [TOLRESTAT], the results for the inhibition in vivo at 6 mg/kg/day with Rattus norvegicus [19] and in the assay with Rattus norvegicus [21] were 53% and 80%, respectively. In addition, the Inhibition is reported as 76% with Rattus norvegicus [20] and 82% in the assay with Rattus norvegicus [5].
On to `COc1ccc2c(/C(=N/C#N)N(C)CC(=O)O)cccc2c1C(F)(F)F`, for which the Inhibition in the assay on Rattus norvegicus [22] is reported as 81%; with Rattus norvegicus [20] it was 70%. Also, the inhibition in [2] worked out at 80%; in assay [3], 81%. In addition, the values for the inhibition in vivo at 100 mg/kg/day with Rattus norvegicus [9] and in the assay on Rattus norvegicus [23] were 61% and 72%, respectively. Further, the figures for the inhibition in vivo at 26 mg/kg/day in the assay with Rattus norvegicus [24] and with Rattus norvegicus [25] were 44% and 30%, respectively.
Regarding `COC(=O)N(CC(=O)O)C(=O)c1cccc2c(C(F)(F)F)c(OC)ccc12`, in the assay with Rattus norvegicus [26], the inhibition in vivo at 48 mg/kg/day was found to be 54%. Also, the inhibition result in the assay on Rattus norvegicus [1] is “inactive”. The inhibition in assay [2] is 82%; in [3], 97%. For the same compound, the Inhibition with Rattus norvegicus [5] is 58%.
With `COc1ccc2c(C(=O)N(CC(=O)O)C(=O)N(C)C)cccc2c1C(F)(F)F`, the inhibition result with Rattus norvegicus [1] and with Rattus norvegicus [27] was “inactive” throughout. In addition, the inhibition in vivo at 100 mg/kg/day in the assay with Rattus norvegicus [10] amounted to 21%. In addition, the inhibition in [3] worked out at 3%. The Inhibition in the assay on Rattus norvegicus [5] turned out to be 34%.

The values above are taken from ChEMBL document CHEMBL1124370 (1989).
